ChEMBL document CHEMBL1268868, “Discovery and mechanistic study of a class of protein arginine methylation inhibitors” (J Med Chem, 2010)
Activity calls are given as the source filed them. The calls are words filed in the database; no cut-off is given here.

Each compound was assayed against T1, Histone acetyltransferase p300 (Homo sapiens, UniProt Q09472) (assay: Inhibition of HAT p300-mediated […] assessed as residual activity at 1 mM using H4(1-20) and [14C]-acetyl CoA by scintillation counting; values are per cent of control).
T1 sequence (Q09472 whole entry): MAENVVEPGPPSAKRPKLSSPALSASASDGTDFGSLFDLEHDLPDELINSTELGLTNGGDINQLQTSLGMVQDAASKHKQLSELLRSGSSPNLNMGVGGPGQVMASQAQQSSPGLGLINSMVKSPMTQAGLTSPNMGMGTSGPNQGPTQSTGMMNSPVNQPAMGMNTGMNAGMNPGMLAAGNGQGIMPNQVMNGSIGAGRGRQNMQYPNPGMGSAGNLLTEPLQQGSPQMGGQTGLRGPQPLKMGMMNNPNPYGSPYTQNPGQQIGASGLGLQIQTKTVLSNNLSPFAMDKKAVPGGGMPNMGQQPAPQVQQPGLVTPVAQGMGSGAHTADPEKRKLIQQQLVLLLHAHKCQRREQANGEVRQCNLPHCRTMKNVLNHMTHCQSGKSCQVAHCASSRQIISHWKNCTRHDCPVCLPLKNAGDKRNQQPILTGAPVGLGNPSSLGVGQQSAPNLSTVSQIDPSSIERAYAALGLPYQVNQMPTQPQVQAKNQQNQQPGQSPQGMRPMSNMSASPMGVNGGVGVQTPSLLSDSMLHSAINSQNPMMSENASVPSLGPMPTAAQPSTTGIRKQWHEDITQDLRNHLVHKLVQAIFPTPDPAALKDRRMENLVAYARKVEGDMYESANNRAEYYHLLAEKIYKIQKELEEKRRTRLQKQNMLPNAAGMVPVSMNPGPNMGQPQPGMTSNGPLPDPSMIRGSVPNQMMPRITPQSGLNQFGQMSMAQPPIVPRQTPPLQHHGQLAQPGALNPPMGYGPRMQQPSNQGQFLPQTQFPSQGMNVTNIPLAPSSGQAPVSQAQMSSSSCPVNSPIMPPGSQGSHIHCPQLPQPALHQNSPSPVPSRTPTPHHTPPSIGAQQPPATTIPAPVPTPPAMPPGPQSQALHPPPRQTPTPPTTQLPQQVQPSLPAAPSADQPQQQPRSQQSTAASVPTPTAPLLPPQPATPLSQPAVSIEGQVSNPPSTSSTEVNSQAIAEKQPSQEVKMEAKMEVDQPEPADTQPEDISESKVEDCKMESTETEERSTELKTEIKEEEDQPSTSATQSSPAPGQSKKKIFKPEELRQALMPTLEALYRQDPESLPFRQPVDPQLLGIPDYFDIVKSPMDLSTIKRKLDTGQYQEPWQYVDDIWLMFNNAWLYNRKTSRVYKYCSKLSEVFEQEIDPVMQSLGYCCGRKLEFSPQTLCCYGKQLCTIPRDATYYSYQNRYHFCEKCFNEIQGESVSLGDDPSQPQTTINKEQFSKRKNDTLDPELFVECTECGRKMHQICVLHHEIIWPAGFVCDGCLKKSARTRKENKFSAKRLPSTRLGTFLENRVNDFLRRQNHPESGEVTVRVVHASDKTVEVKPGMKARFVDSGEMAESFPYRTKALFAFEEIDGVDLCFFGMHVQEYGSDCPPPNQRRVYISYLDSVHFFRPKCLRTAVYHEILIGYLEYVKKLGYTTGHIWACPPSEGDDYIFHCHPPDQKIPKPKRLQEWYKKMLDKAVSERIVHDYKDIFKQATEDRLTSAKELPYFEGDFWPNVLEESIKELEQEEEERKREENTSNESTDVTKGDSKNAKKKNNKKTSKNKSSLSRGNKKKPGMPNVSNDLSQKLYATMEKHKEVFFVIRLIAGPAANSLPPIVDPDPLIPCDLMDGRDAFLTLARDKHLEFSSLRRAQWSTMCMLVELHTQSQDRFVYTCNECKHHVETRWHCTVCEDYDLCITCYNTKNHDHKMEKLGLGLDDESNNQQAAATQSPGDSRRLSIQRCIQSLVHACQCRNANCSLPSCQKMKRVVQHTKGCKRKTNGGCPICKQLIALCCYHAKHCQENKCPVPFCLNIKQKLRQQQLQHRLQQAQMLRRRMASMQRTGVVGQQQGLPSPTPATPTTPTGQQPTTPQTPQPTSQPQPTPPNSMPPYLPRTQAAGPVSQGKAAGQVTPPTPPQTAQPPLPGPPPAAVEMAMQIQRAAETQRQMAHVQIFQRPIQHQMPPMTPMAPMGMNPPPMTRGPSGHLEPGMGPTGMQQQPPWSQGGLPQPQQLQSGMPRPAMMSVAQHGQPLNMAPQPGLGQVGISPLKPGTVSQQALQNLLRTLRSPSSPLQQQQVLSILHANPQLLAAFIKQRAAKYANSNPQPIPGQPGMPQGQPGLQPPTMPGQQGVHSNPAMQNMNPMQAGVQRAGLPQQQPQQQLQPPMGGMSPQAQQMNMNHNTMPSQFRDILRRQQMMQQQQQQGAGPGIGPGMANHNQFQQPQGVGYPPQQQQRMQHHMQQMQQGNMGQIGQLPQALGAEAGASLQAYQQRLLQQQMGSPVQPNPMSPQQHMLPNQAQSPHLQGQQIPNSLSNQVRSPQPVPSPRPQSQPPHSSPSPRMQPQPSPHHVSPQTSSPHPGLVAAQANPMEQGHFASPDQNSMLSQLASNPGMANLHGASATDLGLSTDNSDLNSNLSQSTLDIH

residual activity [%] | Compound
84 | N=C(N)c1ccc(/C=C/c2ccc(C(=N)N)cc2)cc1

The compounds below were run against T1, Histone acetyltransferase p300 (assay: Inhibition of HAT p300-mediated […] using H4(1-20) and [14C]-acetyl CoA by scintillation counting).
How it was run: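 Recombinant p300 HAT domain (1287-1666), 20 nM, with 10 μM H4(1-20) and 10 μM [14C]-acetyl CoA plus increasing inhibitor in 50 mM HEPES pH 8.0, 50 mM NaCl, 0.5 mM DTT, 1 mM EDTA; 10 min at 30 °C. Quenched on P81 filter paper, acetylated product counted by liquid scintillation; fractional activity plotted against inhibitor concentration.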

IC50 [µM] | Compound
21.3 | CC(=O)Nc1ccc(/N=N/c2c(S(=O)(=O)O)cc3cc(NC(=O)Nc4ccc5c(O)c(/N=N/c6ccccc6)c(S(=O)(=O)O)cc5c4)ccc3c2O)cc1
118 | O=C(Nc1ccc2c(O)cc(S(=O)(=O)O)cc2c1)Nc1ccc2c(O)cc(S(=O)(=O)O)cc2c1

The compounds below were run against T2, Protein arginine N-methyltransferase 1 (Homo sapiens, UniProt Q99873) (assay: Inhibition of His6x-tagged PRMT1-mediated protein arginine methylation expressed in Escherichia coli BL21 (DE3) using H4(1-20) and [14C]-SAM by scintillation counting).
Target sequence in this assay (Q99873 whole entry): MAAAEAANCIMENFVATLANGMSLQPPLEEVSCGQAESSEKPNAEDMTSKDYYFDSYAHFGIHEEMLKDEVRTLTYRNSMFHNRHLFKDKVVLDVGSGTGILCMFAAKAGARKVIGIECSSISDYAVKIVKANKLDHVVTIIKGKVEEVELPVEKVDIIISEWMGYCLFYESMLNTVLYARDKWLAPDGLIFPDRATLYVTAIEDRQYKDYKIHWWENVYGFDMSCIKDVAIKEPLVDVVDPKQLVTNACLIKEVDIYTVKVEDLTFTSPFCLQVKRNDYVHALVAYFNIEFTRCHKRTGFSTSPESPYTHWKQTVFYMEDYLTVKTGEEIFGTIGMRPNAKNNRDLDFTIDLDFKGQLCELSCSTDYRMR

IC50 [µM] | Compound
5.33 | Cc1ccc(C(=O)Nc2ccc(S(=O)(=O)O)c3cc(S(=O)(=O)O)cc(S(=O)(=O)O)c23)cc1NC(=O)c1cccc(NC(=O)Nc2cccc(C(=O)Nc3cc(C(=O)Nc4ccc(S(=O)(=O)O)c5cc(S(=O)(=O)O)cc(S(=O)(=O)O)c45)ccc3C)c2)c1 [SURAMIN]
72.1 | O=S(=O)(O)c1cc(O)c2c(/N=N/c3c(S(=O)(=O)O)cc4cc(S(=O)(=O)O)cc(O)c4c3O)cc(S(=O)(=O)O)cc2c1

What follows are compounds tested against Protein arginine N-methyltransferase 3 (Homo sapiens, UniProt O60678) (assay: Inhibition of His6x-tagged PRMT3-mediated arginine methylation expressed in Escherichia coli BL21 (DE3) using GAR R4 peptide and [14C]-SAM by scintillation counting).
Sequence of Protein arginine N-methyltransferase 3 (O60678 whole entry): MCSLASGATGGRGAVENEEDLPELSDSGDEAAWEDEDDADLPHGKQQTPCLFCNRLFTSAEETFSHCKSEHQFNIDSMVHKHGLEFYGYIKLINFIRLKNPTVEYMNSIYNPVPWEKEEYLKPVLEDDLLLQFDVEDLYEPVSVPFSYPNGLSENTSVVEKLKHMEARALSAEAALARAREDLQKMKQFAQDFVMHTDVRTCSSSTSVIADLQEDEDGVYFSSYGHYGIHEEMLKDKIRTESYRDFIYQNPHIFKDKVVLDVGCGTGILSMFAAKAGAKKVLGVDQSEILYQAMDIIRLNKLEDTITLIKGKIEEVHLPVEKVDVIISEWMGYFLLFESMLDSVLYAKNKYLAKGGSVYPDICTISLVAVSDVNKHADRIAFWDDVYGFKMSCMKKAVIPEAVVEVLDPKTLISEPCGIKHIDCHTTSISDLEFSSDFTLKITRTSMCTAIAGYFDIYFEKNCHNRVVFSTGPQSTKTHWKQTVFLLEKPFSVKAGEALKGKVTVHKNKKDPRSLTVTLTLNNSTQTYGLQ
How it was run: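 His6x-PRMT3 expressed in E. coli BL21(DE3), Ni-NTA purified; 0.1 μM enzyme, 2 μM R4 peptide, 5 μM [14C]-SAM, varied inhibitor, 30 °C in 50 mM HEPES pH 8.0, 0.5 mM DTT, 1 mM EDTA, 50 mM NaCl; 5 min preincubation before enzyme. P81 filter capture, liquid scintillation; IC50 = inhibitor concentration giving half-maximal activity.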

IC50 [µM] | Compound
7.1 | CC(=O)Nc1ccc(/N=N/c2c(S(=O)(=O)O)cc3cc(NC(=O)Nc4ccc5c(O)c(/N=N/c6ccccc6)c(S(=O)(=O)O)cc5c4)ccc3c2O)cc1

These compounds were tested against T3, Histone-arginine methyltransferase CARM1 (Mus musculus, UniProt Q9WVG6) (assay: Inhibition of mouse GST-tagged CARM1-mediated arginine methylation expressed in Escherichia coli BL21 (DE3) using H3(1-31) and [14C]-SAM by scintillation counting).
T3 sequence (Q9WVG6 whole entry): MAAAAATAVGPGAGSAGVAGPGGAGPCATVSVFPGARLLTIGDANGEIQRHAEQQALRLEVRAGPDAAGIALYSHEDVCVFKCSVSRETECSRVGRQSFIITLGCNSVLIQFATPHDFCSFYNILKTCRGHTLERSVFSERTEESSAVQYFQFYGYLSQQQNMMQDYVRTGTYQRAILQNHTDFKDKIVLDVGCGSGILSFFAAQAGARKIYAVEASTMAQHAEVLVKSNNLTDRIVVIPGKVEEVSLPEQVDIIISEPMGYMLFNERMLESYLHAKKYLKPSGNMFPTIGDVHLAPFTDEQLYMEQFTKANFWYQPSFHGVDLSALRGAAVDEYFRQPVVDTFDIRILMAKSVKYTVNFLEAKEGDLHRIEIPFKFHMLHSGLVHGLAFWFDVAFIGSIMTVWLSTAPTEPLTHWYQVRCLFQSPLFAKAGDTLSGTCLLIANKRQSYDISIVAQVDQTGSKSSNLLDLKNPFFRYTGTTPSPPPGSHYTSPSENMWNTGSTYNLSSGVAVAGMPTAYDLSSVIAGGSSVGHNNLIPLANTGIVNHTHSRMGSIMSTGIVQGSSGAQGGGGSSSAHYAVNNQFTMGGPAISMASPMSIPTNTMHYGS
How it was run: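 GST-tagged mouse CARM1 from E. coli BL21(DE3), glutathione-agarose purified; 5 μM enzyme, 1 mM H3(1-31), 30 μM [14C]-SAM, inhibitor up to 500 μM, 30 °C in 50 mM HEPES pH 8.0, 0.5 mM DTT, 1 mM EDTA, 50 mM NaCl. P81 filter capture, liquid scintillation counting.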

IC50 [µM] | Compound
2000 | CC(=O)Nc1ccc(/N=N/c2c(S(=O)(=O)O)cc3cc(NC(=O)Nc4ccc5c(O)c(/N=N/c6ccccc6)c(S(=O)(=O)O)cc5c4)ccc3c2O)cc1

Each compound was assayed against T2, Protein arginine N-methyltransferase 1 (assay: Inhibition of His6x-tagged PRMT1-mediated arginine methylation expressed in Escherichia coli BL21 (DE3) assessed as residual activity at 100 uM using H4(1-20) and [14C]-AdoMet by scintillation counting; values are per cent of control).
Target sequence in this assay (Q99873 whole entry, looked up): as the sequence (Q99873 whole entry) above

residual activity [%] | Compound
71.4 | CC(=O)Nc1ccc2cc(S(=O)(=O)O)cc(OS(=O)(=O)c3ccccc3)c2c1
86.9 | O=C(Nc1cccc2c(S(=O)(=O)O)cccc12)c1ccccc1

Each compound was assayed against T2, Protein arginine N-methyltransferase 1 (assay: Inhibition of His6x-tagged PRMT1-mediated arginine methylation expressed in Escherichia coli BL21 (DE3) assessed as residual activity at 500 uM using H4(1-20) and [14C]-AdoMet by scintillation counting).
Target sequence in this assay (Q99873 whole entry, looked up): as the sequence (Q99873 whole entry) above

Compound | inhibition
Nc1cc(S(=O)(=O)O)cc2cccc(S(=O)(=O)O)c12 | inactive
O=S(=O)(O)c1cc(O)c2c(S(=O)(=O)O)cc(S(=O)(=O)O)cc2c1 | inactive
CNc1ccc2c(O)cc(S(=O)(=O)O)cc2c1 | inactive
CC(=O)Nc1cc([N+](=O)[O-])c(N(C)S(=O)(=O)c2ccccc2)c2ccccc12 | inactive
CCOc1ccc(S(=O)(=O)NCCNS(=O)(=O)c2ccc(OCC)c3ccccc23)c2ccccc12 | inactive
NS(=O)(=O)c1ccc2c(O)cc(S(N)(=O)=O)cc2c1 | inactive
CCOC(=O)c1ccc(N2C(=O)CC(Sc3ccccc3C(=O)O)C2=O)cc1 (stereo not given) | inactive

Further lines, results first:

inhibition | Compound
inactive | CCOc1cc(C=O)ccc1OS(=O)(=O)c1ccc2ccccc2c1
inactive | COc1ccc(S(=O)(=O)Nc2ccc(S(=O)(=O)Nc3cccc4ccccc34)cc2)cc1OC
inactive | O=S(=O)(Nc1ccccc1)c1cc(S(=O)(=O)Nc2ccccc2)c2cc(O)ccc2c1
inactive | COc1cc(C=O)cc(I)c1OS(=O)(=O)c1ccc2ccccc2c1
inactive | CCOc1cc(C=O)cc(Br)c1OS(=O)(=O)c1ccc2ccccc2c1
inactive | O=S(=O)(Oc1c(Br)cc(Br)cc1Br)c1ccc2ccccc2c1
inactive | O=Cc1ccc(OS(=O)(=O)c2ccc3ccccc3c2)c(Br)c1
inactive | COc1ccc(S(=O)(=O)Oc2ccc3ccccc3c2)c2ccccc12
inactive | NS(=O)(=O)c1ccc(CNc2ccnc3cc4ccccc4cc23)cc1
inactive | O=S(=O)(Oc1cccc2c(OS(=O)(=O)c3ccccc3)cccc12)c1ccccc1

What follows are compounds tested against T2, Protein arginine N-methyltransferase 1 (assay: Inhibition of His6x-tagged PRMT1-mediated protein arginine methylation expressed in Escherichia coli BL21 (DE3) assessed as retained fractional activity of enzyme at 100 uM using H4(1-20) and [14C]-AdoMet by scintillation counting).
Design: scale not given: the % may be the effect or the level left
How it was run: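 His6x-PRMT1 (0.1 μM) with 2 μM H4(1-20) and 5 μM [14C]-AdoMet, compound at 100 μM or absent, 30 °C in 50 mM HEPES pH 8.0, 0.5 mM DTT, 1 mM EDTA, 50 mM NaCl. Substrates and compound preincubated 5 min before enzyme addition. Quenched on P81 paper, NaHCO3 wash, methylated product counted by liquid scintillation.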
Target sequence in this assay (Q99873 whole entry, looked up): as the sequence (Q99873 whole entry) above

Activity [%] | Compound
100 | CCOC(=O)[C@H]1CCCN(S(=O)(=O)c2cc(S(=O)(=O)c3ccccc3)cs2)C1
100 | O=C1N=c2ccccc2=C1Nc1ccc(Cc2ccc(NC3=c4ccccc4=NC3=O)cc2)cc1
100 | Cn1c(SCC(=O)Nc2ccccc2)nnc1-c1cncc(C#Cc2ccccc2)c1
100 | N#Cc1cccc(C#N)c1Oc1ccc(S(=O)(=O)Nc2ccc(Cl)cc2)cc1
100 | Cc1ccccc1Nc1nc(-c2ccccc2)c(C(=O)Nc2cccnc2)s1
100 | O=C(OC[C@@H]1CO[C@@](Cn2ccnc2)(c2ccc(Cl)cc2Cl)O1)c1ccccc1

Each compound was assayed against Protein arginine N-methyltransferase 6 (Homo sapiens, UniProt Q96LA8) (assay: Inhibition of His6x-tagged PRMT6-mediated arginine methylation expressed in Escherichia coli BL21 (DE3) using H3(1-31) peptide and [14C]-SAM by scintillation counting).
Sequence of Protein arginine N-methyltransferase 6 (Q96LA8 whole entry): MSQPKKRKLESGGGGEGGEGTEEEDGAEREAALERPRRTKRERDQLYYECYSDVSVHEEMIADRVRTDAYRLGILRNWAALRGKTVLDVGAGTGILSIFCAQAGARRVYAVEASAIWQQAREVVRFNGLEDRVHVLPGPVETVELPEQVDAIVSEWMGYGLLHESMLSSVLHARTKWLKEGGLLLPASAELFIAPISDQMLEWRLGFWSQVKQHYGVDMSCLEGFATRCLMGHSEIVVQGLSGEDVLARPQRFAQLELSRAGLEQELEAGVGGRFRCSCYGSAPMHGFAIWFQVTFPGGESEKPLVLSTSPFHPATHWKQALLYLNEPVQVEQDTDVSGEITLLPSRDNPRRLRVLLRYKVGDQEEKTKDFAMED
How it was run: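 His6x-PRMT6 from E. coli BL21(DE3), Ni-NTA purified; 0.5 μM enzyme, 10 μM H3(1-31), 5 μM [14C]-SAM and varied inhibitor at 30 °C in HEPES pH 8.0 buffer with DTT, EDTA, NaCl; 5 min preincubation before enzyme. Product captured on P81 paper, counted by liquid scintillation; IC50 taken at half-maximal activity.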

IC50 [µM] | Compound
39.2 | CC(=O)Nc1ccc(/N=N/c2c(S(=O)(=O)O)cc3cc(NC(=O)Nc4ccc5c(O)c(/N=N/c6ccccc6)c(S(=O)(=O)O)cc5c4)ccc3c2O)cc1

The compounds below were run against T2, Protein arginine N-methyltransferase 1 (assay: Inhibition of His6x-tagged PRMT1-mediated protein arginine methylation expressed in Escherichia coli BL21 (DE3) using GAR R4 peptide and [14C]-AdoMet by scintillation counting).
Target sequence in this assay (Q99873 whole entry): as the sequence (Q99873 whole entry) above

IC50 [µM] | Compound
1010 | Cc1ccc(C(=O)Nc2ccc(S(=O)(=O)O)c3cc(S(=O)(=O)O)cc(S(=O)(=O)O)c23)cc1NC(=O)c1cccc(NC(=O)Nc2cccc(C(=O)Nc3cc(C(=O)Nc4ccc(S(=O)(=O)O)c5cc(S(=O)(=O)O)cc(S(=O)(=O)O)c45)ccc3C)c2)c1 [SURAMIN]
463 | O=S(=O)(O)c1cc(O)c2c(/N=N/c3c(S(=O)(=O)O)cc4cc(S(=O)(=O)O)cc(O)c4c3O)cc(S(=O)(=O)O)cc2c1
